Assay results from PMC1976451 (Nucleic Acids Research, 2007).
“Also recorded” adds a separate entry of the source.

Columns and labels:
[1] = system: human β-globin thalassemic intron 2 mutated splice site at nucleotide 705 (pLuc705 cells); assay: Nuclear activity assay; format: cell-based; details: 24 h; for luciferase activity over the background: 1 μM, OptiMEM with or without 10% serum, RLU per microgram protein; for relative nuclear antisense activity in the oligoarginine, RX, RXR and RB panels: 1 and 5 μM; for luciferase activity compared with conjugates with 8 and 7 repeats: 10 μM; for luciferase activity in 60% serum: 60% serum-containing medium; for reduction of luciferase activity in 10% serum: versus 0% serum, R9−PMO data not shown
In short: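 Splice-correction luciferase assay in pLuc705 cells, seeded 20 h before at 30 000 cells/well. Cells washed, then treated 24 h with conjugate at 1, 5 or 10 μM in OptiMEM with 0, 10, 30 or 60% serum. Lysed 30 min at 4°C, clarified at 1000g, and luminescence read after adding luciferase reagent. RLU normalised per μg protein (BCA). Mean ± SD of 6–9 points, three independent experiments.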

[2] = cited from earlier work
[3] = system: fresh rat red blood cells; assay: Hemolysis assay; format: cell-based; details: 60 μM, 1 h at 37°C, hemoglobin release (absorbance at 540 nm); four data points from two independent experiments
In short: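 Fresh rat blood red cells exposed 1 h at 37°C to conjugate at 60 μM, with PBS as background and 0.005% TX-100 as positive control. Released hemoglobin read as absorbance at 540 nm. Mean ± SD of four data points from two independent experiments.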

pLuc705 cells [4] = assay: Propidium iodide membrane integrity; format: cell-based, human; details: for membrane damage / PI histogram shift with 0.5 or 5 h treatment: 60 μM, 0.5 and 5 h; for effect of addition of 10% serum on membrane toxicity: (RX)8−PMO data not shown; for effect on membrane integrity at higher concentrations: up to 60 µM tested
pLuc705 cells [5] = assay: MTT cell viability assay; format: cell-based, human; details: for inhibition of cell proliferation by monomers: 500 μM each, individually or in combination
In short: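 pLuc705 cells seeded 20 h before at 9000 cells/well. Exposed 24 h to 0, 2, 10, 20, 40 or 60 μM conjugate in OptiMEM with 10% serum; arginine and X monomers given at 500 μM alone or combined. Phase images taken first, then MTT at 0.5 mg/ml final for 4 h at 37°C and DMSO/0.01M HCl 10 min. A540 read; % viability relative to mean of untreated wells; six points, two experiments.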

pLuc705 cells [6] = assay: Microscopic images of treated cells; format: cell-based, human; details: 60 μM, OptiMEM with 10% serum, 24 h, ×100
In short: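 pLuc705 cells seeded at 9000 cells/well 20 h before treatment, then exposed 24 h to conjugate or vehicle in OptiMEM with 10% serum. Phase-contrast images were taken directly in culture medium on an inverted microscope, before the MTT read-out on the same wells.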

human liver HepG2 cells = assay: MTT toxicity in HepG2 cells; format: cell-based; details: up to 60 μM, data not shown
In short: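 HepG2 cells kept in RPMI 1640 with 2 mM L-glutamine, 100 U/ml penicillin and 10% FBS at 37°C, 5% CO2. Treatments were in OptiMEM with or without FBS. MTT added to a final 0.5 mg/ml for 4 h at 37°C. Most of the medium was replaced with DMSO containing 0.01M HCl for 10 min at 37°C. A540 was normalized to the mean of untreated wells.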

pLuc705 cells [7] = assay: Cell uptake assay; format: cell-based, human; details: 2 μM, media containing 30 and 60% serum
In short: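 pLuc705 cells (HeLa stably carrying luciferase interrupted by β-globin intron 2 with mutated splice site at 705) seeded 20 h before at 100 000 cells/well. Treated 24 h with 2 μM 3′-carboxyfluorescein-tagged conjugate in OptiMEM with 0, 10, 30 or 60% serum. Trypsin 10 min at 37°C strips membrane-bound material, then cells are washed and analysed by flow cytometry. Mean fluorescence ± SD, six points, two independent experiments.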

Compound: RBRBRBRBRBRBRBRBB [(RB)8−PMO]
- change of luciferase activity on addition of 10% serum ([1]; 5 μM): nearly doubled
- stability (of the peptide portion) in cells [2]: only partially degraded

Compound: CC(=O)N[C@@H](CCCNC(=N)N)C(=O)NCCCCCC(=O)N[C@@H](CCCNC(=N)N)C(=O)NCCCCCC(=O)N[C@@H](CCCNC(=N)N)C(=O)NCCCCCC(=O)N[C@@H](CCCNC(=N)N)C(=O)NCCCCCC(=O)N[C@@H](CCCNC(=N)N)C(=O)NCCCCCC(=O)N[C@@H](CCCNC(=N)N)C(=O)NCCCCCC(=O)N[C@@H](CCCNC(=N)N)C(=O)NCCCCCC(=O)N[C@@H](CCCNC(=N)N)C(=O)NCCCCCC(=O)NCCC(=O)N1CCN(P(=O)(OC[C@@H]2CN(P(=O)(OC[C@@H]3CN(P(=O)(OC[C@@H]4CN(P(=O)(OC[C@@H]5CN(P(=O)(OC[C@@H]6CN(P(=O)(OC[C@@H]7CN(P(=O)(OC[C@@H]8CN(P(=O)(OC[C@@H]9CN(P(=O)(OC[C@@H]%10CN(P(=O)(OC[C@@H]%11CN(P(=O)(OC[C@@H]%12CN(P(=O)(OC[C@@H]%13CN(P(=O)(OC[C@@H]%14CN(P(=O)(OC[C@@H]%15CN(P(=O)(OC[C@@H]%16CN(P(=O)(OC[C@@H]%17CN(P(=O)(OC[C@@H]%18CN(P(=O)(OC[C@@H]%19CN(C(C)=O)C[C@H](n%20cnc%21c(N)ncnc%21%20)O%19)N(C)C)C[C@H](n%19ccc(N)nc%19=O)O%18)N(C)C)C[C@H](n%18cnc%19c(N)ncnc%19%18)O%17)N(C)C)C[C@H](n%17cc(C)c(=O)[nH]c%17=O)O%16)N(C)C)C[C@H](n%16cc(C)c(=O)[nH]c%16=O)O%15)N(C)C)C[C@H](n%15cnc%16c(=O)[nH]c(N)nc%16%15)O%14)N(C)C)C[C@H](n%14cnc%15c(N)ncnc%15%14)O%13)N(C)C)C[C@H](n%13ccc(N)nc%13=O)O%12)N(C)C)C[C@H](n%12cc(C)c(=O)[nH]c%12=O)O%11)N(C)C)C[C@H](n%11ccc(N)nc%11=O)O%10)N(C)C)C[C@H](n%10ccc(N)nc%10=O)O9)N(C)C)C[C@H](n9cnc%10c(N)ncnc%109)O8)N(C)C)C[C@H](n8cc(C)c(=O)[nH]c8=O)O7)N(C)C)C[C@H](n7cc(C)c(=O)[nH]c7=O)O6)N(C)C)C[C@H](n6ccc(N)nc6=O)O5)N(C)C)C[C@H](n5cc(C)c(=O)[nH]c5=O)O4)N(C)C)C[C@H](n4ccc(N)nc4=O)O3)N(C)C)C[C@H](n3ccc(N)nc3=O)O2)N(C)C)CC1 (some centres unmarked) [(RX)8−PMO]
- hemolytic activity [3]: compatible with red blood cells
- membrane damage / PI histogram shift with 0.5 or 5 h treatment (pLuc705 cells [4]): little immediate membrane damage
- effect of addition of 10% serum on membrane toxicity (pLuc705 cells [4]; 24 h): significantly reduced membrane toxicity
- effect on membrane integrity at higher concentrations (pLuc705 cells [4]): significantly affect membrane integrity
- cell viability (pLuc705 cells [5]; 60 μM, OptiMEM with 10% serum, 24 h, mean of six data points): 40%
- appearance of treated cells (microscopic images) (pLuc705 cells [6]): rounded and detached from the culture well
- luciferase activity over the background [1]: 10–15 fold
- relative nuclear activity at 2 μM ([1]; 2 μM, OptiMEM with 10% serum, eleven conjugates with 0-8 X compared): highest activity
- change of luciferase activity on addition of 10% serum ([1]; 5 μM): nearly doubled
- relative nuclear activity at 5 μM ([1]; 5 μM, OptiMEM with 10% serum, eleven conjugates with 0-8 X compared): highest activities
- relative nuclear antisense activity in the oligoarginine, RX, RXR and RB panels [1]: highest nuclear antisense activities
- stability (of the peptide portion) in cells [2]: completely degraded

Compound: RXRRXRRXRRXRXB [(RXR)4−PMO]
- hemolytic activity [3]: compatible with red blood cells
- membrane damage / PI histogram shift with 0.5 or 5 h treatment (pLuc705 cells [4]): slight shift towards the PI+ region; also recorded: little immediate membrane damage
- cells in the PI+ region (pLuc705 cells [4]; 60 µM, 24 h, serum-free medium, flow cytometry): 57%
- effect of addition of 10% serum on membrane toxicity (pLuc705 cells [4]; 24 h): significantly reduced membrane toxicity
- effect on membrane integrity at higher concentrations (pLuc705 cells [4]): significantly affect membrane integrity
- toxicity in HepG2 cells (human liver HepG2 cells): dose-dependent inhibition of cell proliferation
- appearance of treated cells (microscopic images) (pLuc705 cells [6]): rounded and detached from the culture well
- luciferase activity over the background [1]: 10–15 fold
- change of luciferase activity on addition of 10% serum ([1]; 5 μM): nearly doubled
- relative nuclear antisense activity in the oligoarginine, RX, RXR and RB panels [1]: highest nuclear antisense activities

Compound: RXRXRXB [(RX)3−PMO]
- luciferase activity compared with conjugates with 8 and 7 repeats [1]: much lower luciferase activity

Compound: N=C(N)NCCC[C@H](N)C(=O)O [arginine]
- inhibition of cell proliferation by monomers (pLuc705 cells [5]): no inhibition of cell proliferation

Compound: RBRBRBB [(RB)3−PMO]
- luciferase activity compared with conjugates with 8 and 7 repeats [1]: much lower luciferase activity

Compound: RXRRXRRXRRXRXB [(RXR)4−PMOF]
- effect of higher serum concentrations on uptake (pLuc705 cells [7]): decreased

Compound: NCCCCCC(=O)O [X, 6-aminohexanoic acid]
- inhibition of cell proliferation by monomers (pLuc705 cells [5]): no inhibition of cell proliferation

Compound: RRRRRRRRRXB [R9−PMO]
- luciferase activity in 60% serum [1]: no activity
- reduction of luciferase activity in 10% serum [1]: approximately 30%

Compound: RXRXRXRXRXB [(RX)5−PMO]
- luciferase activity compared with conjugates with 8 and 7 repeats [1]: much lower luciferase activity

Compound: RBRBRBRBRBB [(RB)5−PMO]
- luciferase activity compared with conjugates with 8 and 7 repeats [1]: much lower luciferase activity

Compound: RRRRRRRRXB [R8−PMO]
- luciferase activity in 60% serum [1]: no activity
- reduction of luciferase activity in 10% serum [1]: approximately 30%
